Experimental data from different studies.
Each line is one published result; the experiments were not run side by side. ≈ marks a conversion by molar mass, not a printed value.

Compound	organism	assay	test system	conditions	quantity	value
CC1=C(Cn2ccnn2)C(=O)c2ccccc2C1=O	Schistosoma mansoni	parasite growth		72 h, larva	IC50	1050 nM
CC(=O)N1CCN(c2ccc(OCC3COC(Cn4ccnc4)(c4ccc(Cl)cc4Cl)O3)cc2)CC1 (stereo not drawn)	Pichia kudriavzevii	microbial growth, broth dilution	ATCC14243	48 h	MIC	8 µg/mL (≈ 15.1 µM)
CC1=C(Cc2cn(CCN3CCC(F)(F)CC3)nn2)C(=O)c2ccccc2C1=O	Schistosoma mansoni	parasite growth		72 h, larva	IC50	1600 nM
O=C1/C(=C/c2ccc3ccccc3c2O)NC(=S)N1c1ccccc1	Fusarium solani	microbial growth, broth dilution			MIC	20 µg/mL (≈ 57.7 µM)
C=CC(=O)ON=C1C=CC(=C(C#N)c2ccccc2)C=C1	Pichia kudriavzevii	microbial killing, broth dilution	ATCC14243	48 h	MFC	16 µg/mL (≈ 57.9 µM)
O=C(Nc1ccc(F)cc1F)c1ccc(COC(Cn2ccnc2)c2ccc(Cl)cc2Cl)cc1 (stereo not drawn)	Pichia kudriavzevii	microbial growth, broth dilution			MIC80	0.03 µg/mL (≈ 0.0597 µM)
C#CCON=C1C=CC(=C(C#N)c2ccccc2)C=C1	Pichia kudriavzevii	microbial killing, broth dilution	ATCC14243	48 h	MFC	64 µg/mL (≈ 246 µM)
CC1=C(Cn2cncn2)C(=O)c2ccccc2C1=O	Schistosoma mansoni	parasite growth		72 h, larva	IC50	900 nM
N#CC(=C1C=CC(=NOC(=O)OCc2ccccc2)C=C1)c1ccccc1	Pichia kudriavzevii	microbial killing, broth dilution	ATCC14243	48 h	MFC	256 µg/mL (≈ 718 µM)
O=C(Nc1cccc(Cl)c1)c1ccc(COC(Cn2ccnc2)c2ccc(Cl)cc2Cl)cc1 (stereo not drawn)	Pichia kudriavzevii	microbial growth, broth dilution			MIC80	0.25 µg/mL (≈ 0.499 µM)
C#CCOC(=O)ON=C1C=CC(=C(C#N)c2ccccc2)C=C1	Pichia kudriavzevii	microbial killing, broth dilution	ATCC14243	48 h	MFC	32 µg/mL (≈ 105 µM)
CC1=C(Cc2cn(CCN3CCNCC3)nn2)C(=O)c2ccccc2C1=O	Schistosoma mansoni	parasite growth		72 h, larva	IC50	1670 nM
O=C(Nc1ccc(Cl)cc1)c1ccc(COC(Cn2ccnc2)c2ccc(Cl)cc2Cl)cc1 (stereo not drawn)	Pichia kudriavzevii	microbial growth, broth dilution			MIC80	0.125 µg/mL (≈ 0.25 µM)
C[C@@H]1[C@H](O)[C@@H](C)/C=C/C=C/C=C/C=C/C=C/C=C/C=C/[C@H](O[C@@H]2O[C@H](C)[C@@H](O)[C@H](N)[C@@H]2O)C[C@@H]2O[C@](O)(C[C@@H](O)C[C@@H](O)[C@H](O)CC[C@@H](O)C[C@@H](O)CC(=O)O[C@H]1C)C[C@H](O)[C@H]2C(=O)O	Pichia kudriavzevii	microbial growth, broth dilution	ATCC14243	48 h	MIC	2 µg/mL (≈ 2.16 µM)
O=C(Nc1ccc2ccccc2c1)c1ccc(COC(Cn2ccnc2)c2ccc(Cl)cc2Cl)cc1 (stereo not drawn)	Pichia kudriavzevii	microbial growth, broth dilution			MIC80	32 µg/mL (≈ 62 µM)
Cc1nnc(-c2ccc3ccn(CC(=O)Nc4ccccc4Cl)c3c2)o1	Plasmodium knowlesi	parasite growth, SYBR Green		30 h, blood stage	EC50	431 nM
CC1=C(Cn2cnc([N+](=O)[O-])n2)C(=O)c2ccccc2C1=O	Schistosoma mansoni	parasite growth		72 h, larva	IC50	860 nM
O=C(Nc1ccc2cccnc2c1)c1ccc(COC(Cn2ccnc2)c2ccc(Cl)cc2Cl)cc1 (stereo not drawn)	Pichia kudriavzevii	microbial growth, broth dilution			MIC80	8 µg/mL (≈ 15.5 µM)
CC1=C(Cc2cn(CCN3CCN(C(=O)OC(C)(C)C)CC3)nn2)C(=O)c2ccccc2C1=O	Schistosoma mansoni	parasite growth		72 h, larva	IC50	1890 nM
CC(=O)ON=C1C=CC(=C(C#N)c2ccccc2)C=C1	Pichia kudriavzevii	microbial killing, broth dilution	ATCC14243	48 h	MFC	16 µg/mL (≈ 60.5 µM)
OC(Cn1cncn1)(Cn1cncn1)c1ccc(F)cc1F	Pichia kudriavzevii	microbial growth, broth dilution			MIC80	16 µg/mL (≈ 52.2 µM)
OC(Cn1cncn1)(Cn1cncn1)c1ccc(F)cc1F	Pichia kudriavzevii	microbial growth, broth dilution	ATCC6258	48 h	MIC	0.7 µg/mL (≈ 2.29 µM)
O=C(Nc1cccc2ccccc12)c1ccc(COC(Cn2ccnc2)c2ccc(Cl)cc2Cl)cc1 (stereo not drawn)	Pichia kudriavzevii	microbial growth, broth dilution			MIC80	16 µg/mL (≈ 31 µM)
CC1=C(Cn2cc(C(C)(C)O)nn2)C(=O)c2ccccc2C1=O	Schistosoma mansoni	parasite growth		72 h, larva	IC50	1050 nM
